# Reference: ChEMBL document CHEMBL3108706, “Design, synthesis, and biological activity of novel dicoumarol glucagon-like peptide 1 conjugates” (J Med Chem, 2013)
# Activity calls are given as the source filed them. The rule behind the calls is not given here.
# What was measured:
# [1] = system: Mus musculus; experiment: Hypoglycemic activity in C57BL/6J-m+/+Leprdb (db/db) mouse assessed as time required to reduce plasma glucose level below 8.35 mM at 25 nmol/kg, ip administered for 0.5 hrs; assay type: functional
# Outline: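 Non-fasted male db/db mice (7 weeks, free access to food and water) got a single ip injection (25 or 150 nmol/kg) or saline. Mean ± SD, n = 6.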
# [2] = Mean residence time in Sprague-Dawley rat at 15 nmol/kg, sc by LC-MS/MS analysis; assay type: ADME, organism-based; conditions: in vivo
# [3] = Elimination half life in Sprague-Dawley rat at 15 nmol/kg, sc by LC-MS/MS analysis; assay type: ADME, organism-based; conditions: in vivo, read-out: beta t1/2 (converted)
# [4] = system: Rattus norvegicus; experiment: AUC (0 to infinity) in Sprague-Dawley rat at 15 nmol/kg, sc by LC-MS/MS analysis; assay type: ADME, organism-based, Plasma; design: dose 15 nmol/kg, route subcutaneous, time infinity; conditions: in vivo
# [5] = Cmax in Sprague-Dawley rat at 15 nmol/kg, sc by LC-MS/MS analysis; assay type: ADME, organism-based; design: dose 15 nmol/kg, route subcutaneous; conditions: in vivo
# [6] = Tmax in Sprague-Dawley rat at 15 nmol/kg, sc by LC-MS/MS analysis; assay type: ADME, organism-based; conditions: in vivo
# [7] = system: Rattus norvegicus; experiment: Antidiabetic activity in Sprague-Dawley rat assessed as reduction of plasma glucose level at 25 nmol/kg, ip administered 0.5 hrs prior to glucose challenge measured at 15 to 60 mins by OGTT; assay type: functional, organism-based
# [8] = system: Rattus norvegicus; experiment: Antidiabetic activity in Sprague-Dawley rat assessed as increase of plasma insulin level at 25 nmol/kg, ip administered 0.5 hrs prior to glucose challenge measured for 120 mins by ELISA; assay type: functional, organism-based
# Outline: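 SD rats (200−250 g, n = 6/group) were fasted 12 h and given compound ip (25 nmol/kg) or saline 0.5 h before oral glucose (10 g/kg). Tail-vein blood glucose was read with a meter at −30, 0, 15, 30, 45, 60, 90, 120 and 180 min. Insulin was measured by rat insulin ELISA. Mean ± SD.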
# [9] = system: Rattus norvegicus; experiment: Antidiabetic activity in Sprague-Dawley rat assessed as increase of plasma insulin level at 25 nmol/kg, ip administered 0.5 hrs prior to glucose challenge measured at 45 mins by ELISA; assay type: functional
# [10] = system: Rattus norvegicus; experiment: Antidiabetic activity in Sprague-Dawley rat assessed as reduction of plasma glucose level at 25 nmol/kg, ip administered 0.5 hrs prior to glucose challenge by OGTT (reference value: 13.32 +/- 1.84 mM); assay type: functional
# [11] = biological target: albumin (Homo sapiens, UniProt P02768); experiment: Binding affinity to human serum albumin at 100 ug/mL after 3 hrs relative to control; assay type: ADME; conditions: read-out: PB (converted)
# Outline: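 Peptide at 100 μg/mL in PBS (50 μL) was incubated with HSA-conjugated Sepharose resin for 3 h at 25 °C, then centrifuged (1000 rpm, 10 min). Unbound peptide in the supernatant was quantified by micro BCA assay. Nonspecific adsorption was corrected with NHS-inactivated, albumin-free resin.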
# [12] = Half life in Sprague-Dawley rat plasma at 1000 ng/mL by LC-MS/MS analysis; assay type: ADME, cell-free
# [13] = system: Rattus norvegicus; experiment: Antidiabetic activity in Sprague-Dawley rat assessed as increase of plasma insulin level at 25 nmol/kg, ip administered 0.5 hrs prior to glucose challenge measured at 15 mins by ELISA; assay type: functional
# [14] = system: Rattus norvegicus; experiment: Anticoagulant activity in Sprague-Dawley rat assessed as prothombin time at 150 nmol/kg, iv administered for 6 days measured on day 7 by coagulometric analysis (reference value: 13.5 +/- 0.32 secs); assay type: functional
# [15] = system: Rattus norvegicus; experiment: Anticoagulant activity in Sprague-Dawley rat assessed as prothombin time at 25 nmol/kg, iv administered for 6 days measured on day 7 by coagulometric analysis (reference value: 13.5 +/- 0.32 secs); assay type: functional
# [16] = system: Mus musculus; experiment: Hypoglycemic activity in C57BL/6J-m+/+Leprdb (db/db) mouse assessed as time required to reduce plasma glucose level below 8.35 mM at 150 nmol/kg, ip administered for 0.5 hrs; assay type: functional
# Outline: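 Non-fasted male db/db mice (7 weeks, free access to food and water) got a single ip injection (25 or 150 nmol/kg) or saline. Glucose AUC0−48h and the time for glucose to return below 8.35 mM were derived. Mean ± SD, n = 6.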
# [17] = system: Mus musculus; experiment: Hypoglycemic activity in C57BL/6J-m+/+Leprdb (db/db) mouse assessed as reduction of plasma glucose level at 25 nmol/kg, ip administered 0.5 hrs prior to glucose challenge measured after 18 to 21 hrs by IPGTT (reference value: >30 mM); assay type: functional
# [18] = system: Mus musculus; experiment: Hypoglycemic activity in C57BL/6J-m+/+Leprdb (db/db) mouse assessed as reduction of plasma glucose level at 25 nmol/kg, ip administered 0.5 hrs prior to glucose challenge measured at 21.5 hrs by IPGTT (reference value: >30 mM); assay type: functional
# [19] = system: Mus musculus; experiment: Hypoglycemic activity in C57BL/6J-m+/+Leprdb (db/db) mouse assessed as reduction of plasma glucose level at 25 nmol/kg, ip administered 0.5 hrs prior to glucose challenge measured at 21.5 to 24 hrs by IPGTT; assay type: functional, organism-based
# [20] = system: Mus musculus; experiment: Hypoglycemic activity in C57BL/6J-m+/+Leprdb (db/db) mouse assessed as reduction of plasma glucose level at 25 nmol/kg, ip administered 0.5 hrs prior to glucose challenge measured up to 17 hrs by IPGTT (reference value: >30 mM); assay type: functional
# [21] = biological target: Glucagon-like peptide 1 receptor (Homo sapiens, UniProt P43220); experiment: Activation of human GLP-1 receptor overexpressed in HEK293 cells assessed as cAMP accumulation after 20 mins by HTRF assay; assay type: functional, cell-based
# [22] = system: Rattus norvegicus; experiment: Anticoagulant activity in Sprague-Dawley rat assessed as activated […] time at 150 nmol/kg, iv administered for 6 days measured on day 7 by coagulometric analysis (reference value: 26.5 +/- 0.81 secs); assay type: functional
# [23] = system: Rattus norvegicus; experiment: Anticoagulant activity in Sprague-Dawley rat assessed as activated […] time at 25 nmol/kg, iv administered for 6 days measured on day 7 by coagulometric analysis (reference value: 26.5 +/- 0.81 secs); assay type: functional
# [24] = system: Rattus norvegicus; experiment: Anticoagulant activity in Sprague-Dawley rat assessed as thombin time at 150 nmol/kg, iv administered for 6 days measured on day 7 by coagulometric analysis (reference value: 19.38 +/- 0.72 secs); assay type: functional
# [25] = system: Rattus norvegicus; experiment: Anticoagulant activity in Sprague-Dawley rat assessed as thombin time at 25 nmol/kg, iv administered for 6 days measured on day 7 by coagulometric analysis (reference value: 19.38 +/- 0.72 secs); assay type: functional
# Sequence of Glucagon-like peptide 1 receptor (P43220 whole entry): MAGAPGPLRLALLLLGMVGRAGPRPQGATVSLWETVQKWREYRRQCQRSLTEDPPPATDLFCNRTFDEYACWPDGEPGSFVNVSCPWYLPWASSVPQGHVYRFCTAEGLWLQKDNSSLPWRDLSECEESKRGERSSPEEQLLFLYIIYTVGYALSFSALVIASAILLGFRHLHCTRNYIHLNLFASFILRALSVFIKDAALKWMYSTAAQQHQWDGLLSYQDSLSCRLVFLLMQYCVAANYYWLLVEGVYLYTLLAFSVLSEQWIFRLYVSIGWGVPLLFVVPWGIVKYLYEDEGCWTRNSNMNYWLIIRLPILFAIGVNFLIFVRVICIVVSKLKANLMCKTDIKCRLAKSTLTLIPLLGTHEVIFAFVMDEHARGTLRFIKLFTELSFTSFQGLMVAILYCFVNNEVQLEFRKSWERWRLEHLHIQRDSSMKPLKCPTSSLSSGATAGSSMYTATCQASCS
# Sequence of albumin (P02768 whole entry): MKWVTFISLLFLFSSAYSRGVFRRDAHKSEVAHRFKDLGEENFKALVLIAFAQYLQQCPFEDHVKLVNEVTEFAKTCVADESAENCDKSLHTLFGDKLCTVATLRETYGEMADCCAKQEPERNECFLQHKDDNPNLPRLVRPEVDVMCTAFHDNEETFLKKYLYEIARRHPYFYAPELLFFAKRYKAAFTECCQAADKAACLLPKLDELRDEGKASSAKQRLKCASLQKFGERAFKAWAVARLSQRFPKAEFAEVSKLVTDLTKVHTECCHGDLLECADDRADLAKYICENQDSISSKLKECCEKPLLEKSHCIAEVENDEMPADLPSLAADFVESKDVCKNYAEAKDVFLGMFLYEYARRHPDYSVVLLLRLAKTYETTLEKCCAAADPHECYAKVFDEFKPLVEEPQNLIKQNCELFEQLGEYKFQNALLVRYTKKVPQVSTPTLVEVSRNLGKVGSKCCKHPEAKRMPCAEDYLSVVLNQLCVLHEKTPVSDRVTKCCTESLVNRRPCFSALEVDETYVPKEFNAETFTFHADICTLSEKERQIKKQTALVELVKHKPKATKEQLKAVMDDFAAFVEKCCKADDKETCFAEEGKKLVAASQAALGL
MRT [2],half-life [3],AUC [4],Cmax [5],Tmax [6],"fraction unbound at 3 h, 100 ug/mL [11]",half-life at 1000 ng/mL [12],EC50 [21],Structure (SMILES),Time [1],Activity [7],Activity [8],Activity [9],Activity [10],Activity [13],further results
18.3 h,12.5 h,18100 ng·h/mL,902 ng/mL,1.51 h,0.087,17.1 h,,CCCCCCCCCCCCCCCC(=O)N[C@@H](CCC(=O)NCCCC[C@H](NC(=O)[C@H](C)NC(=O)[C@H](C)NC(=O)[C@H](CCC(N)=O)NC(=O)CNC(=O)[C@H](CCC(=O)O)NC(=O)[C@H](CC(C)C)NC(=O)[C@H](Cc1ccc(O)cc1)NC(=O)[C@H](CO)NC(=O)[C@H](CO)NC(=O)[C@@H](NC(=O)[C@H](CC(=O)O)NC(=O)[C@H](CO)NC(=O)[C@@H](NC(=O)[C@H](Cc1ccccc1)NC(=O)[C@@H](NC(=O)CNC(=O)[C@H](CCC(=O)O)NC(=O)[C@H](C)NC(=O)[C@@H](N)Cc1cnc[nH]1)[C@@H](C)O)[C@@H](C)O)C(C)C)C(=O)N[C@@H](CCC(=O)O)C(=O)N[C@@H](Cc1ccccc1)C(=O)N[C@H](C(=O)N[C@@H](C)C(=O)N[C@@H](Cc1c[nH]c2ccccc12)C(=O)N[C@@H](CC(C)C)C(=O)N[C@H](C(=O)N[C@@H](CCCNC(=N)N)C(=O)NCC(=O)N[C@@H](CCCNC(=N)N)C(=O)NCC(=O)O)C(C)C)[C@@H](C)CC)C(=O)O [LIRAGLUTIDE],19 h,Active,Active,425.34 pM,8.3 mM,992.08 pM,
29.8 h,18.8 h,36800 ng·h/mL,907 ng/mL,1.3 h,0.06,55.8 h,0.0242 nM,CC[C@H](C)[C@H](NC(=O)[C@H](Cc1ccccc1)NC(=O)[C@H](CCC(=O)O)NC(=O)[C@H](CCCCN)NC(=O)[C@H](C)NC(=O)[C@H](C)NC(=O)[C@H](CCC(N)=O)NC(=O)CNC(=O)[C@H](CCC(=O)O)NC(=O)[C@H](CC(C)C)NC(=O)[C@H](Cc1ccc(O)cc1)NC(=O)[C@H](CO)NC(=O)[C@H](CO)NC(=O)[C@@H](NC(=O)[C@H](CC(=O)O)NC(=O)[C@H](CO)NC(=O)[C@@H](NC(=O)[C@H](Cc1ccccc1)NC(=O)[C@@H](NC(=O)CNC(=O)[C@H](CCC(=O)O)NC(=O)CNC(=O)[C@@H](N)Cc1cnc[nH]1)[C@@H](C)O)[C@@H](C)O)C(C)C)C(=O)N[C@@H](C)C(=O)N[C@@H](Cc1c[nH]c2ccccc12)C(=O)N[C@@H](CC(C)C)C(=O)N[C@H](C(=O)N[C@@H](CCCCN)C(=O)NCC(=O)N[C@@H](CCCNC(=N)N)C(=O)N[C@@H](CSC1CC(=O)N(CCCCCCCCCCCC(=O)Nc2ccc(C(c3c(O)c4ccccc4oc3=O)c3c(O)c4ccccc4oc3=O)cc2)C1=O)C(N)=O)C(C)C (some centres undefined),22.5 h,Active,Active,524.26 pM,7.8 mM,1052.22 pM,PT [14]: 13.53 s; PT [15]: 13.39 s; Time [16]: 30.4 h; Activity [17]: <16 mM; Activity [18]: 16.25 mM; Activity [19]: Active; Activity [20]: <12 mM; APTT [22]: 26.48 s; APTT [23]: 26.76 s; TT [24]: 19.8 s; TT [25]: 19.4 s
,,,,,0.162,20.7 h,0.0336 nM,CC[C@H](C)[C@H](NC(=O)[C@H](Cc1ccccc1)NC(=O)[C@H](CCC(=O)O)NC(=O)[C@H](CCCCN)NC(=O)[C@H](C)NC(=O)[C@H](C)NC(=O)[C@H](CCC(N)=O)NC(=O)CNC(=O)[C@H](CCC(=O)O)NC(=O)[C@H](CC(C)C)NC(=O)[C@H](Cc1ccc(O)cc1)NC(=O)[C@H](CO)NC(=O)[C@H](CSC1CC(=O)N(CCCCCC(=O)Nc2ccc(C(c3c(O)c4ccccc4oc3=O)c3c(O)c4ccccc4oc3=O)cc2)C1=O)NC(=O)[C@@H](NC(=O)[C@H](CC(=O)O)NC(=O)[C@H](CO)NC(=O)[C@@H](NC(=O)[C@H](Cc1ccccc1)NC(=O)[C@@H](NC(=O)CNC(=O)[C@H](CCC(=O)O)NC(=O)CNC(=O)[C@@H](N)Cc1cnc[nH]1)[C@@H](C)O)[C@@H](C)O)C(C)C)C(=O)N[C@@H](C)C(=O)N[C@@H](Cc1c[nH]c2ccccc12)C(=O)N[C@@H](CC(C)C)C(=O)N[C@H](C(=O)N[C@@H](CCCCN)C(=O)NCC(=O)N[C@@H](CCCNC(=N)N)C(N)=O)C(C)C (some centres undefined),,,,,,,
,,,,,0.332,9.7 h,0.003 nM,CC[C@H](C)[C@H](NC(=O)[C@H](Cc1ccccc1)NC(=O)[C@H](CCC(=O)O)NC(=O)[C@H](CCCCN)NC(=O)[C@H](C)NC(=O)[C@H](C)NC(=O)[C@H](CCC(N)=O)NC(=O)CNC(=O)[C@H](CCC(=O)O)NC(=O)[C@H](CC(C)C)NC(=O)[C@H](Cc1ccc(O)cc1)NC(=O)[C@H](CO)NC(=O)[C@H](CO)NC(=O)[C@@H](NC(=O)[C@H](CC(=O)O)NC(=O)[C@H](CO)NC(=O)[C@@H](NC(=O)[C@H](Cc1ccccc1)NC(=O)[C@@H](NC(=O)CNC(=O)[C@H](CCC(=O)O)NC(=O)CNC(=O)[C@@H](N)Cc1cnc[nH]1)[C@@H](C)O)[C@@H](C)O)C(C)C)C(=O)N[C@@H](C)C(=O)N[C@@H](Cc1c[nH]c2ccccc12)C(=O)N[C@@H](CC(C)C)C(=O)N[C@H](C(=O)N[C@@H](CCCCN)C(=O)NCC(=O)N[C@@H](CCCNC(=N)N)C(=O)N[C@@H](CSC1CC(=O)N(CCC(=O)Nc2ccc(C(c3c(O)c4ccccc4oc3=O)c3c(O)c4ccccc4oc3=O)cc2)C1=O)C(N)=O)C(C)C (some centres undefined),,,,,,,
